The text below walks through data of ChEMBL document CHEMBL1153308 (Bioorg Med Chem Lett, 2009).

Experiment [1] has as its target T1, Replicase polyprotein 1ab (Severe acute respiratory syndrome-related coronavirus, UniProt P0C6X7). Put plainly: Inhibition of ATPase activity of SCV helicase assessed as phosphate release by colorimetric assay. The method in brief:
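Purified SCV NTPase/helicase (400 nM in 50 mM Tris/HCl pH 6.6) preincubated with compounds for 5 min at rt. Stopped with malachite green/molybdate reagent in 1 M HCl. A620 read after 5 min, with phosphate from a standard curve.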

Experiment [2] is described as follows: Inhibition of HCV RNA dependent RNA polymerase. The arrangement: species or system Hepacivirus hominis.
Experiment [3] concerns the target T1, Replicase polyprotein 1ab. Put plainly: Inhibition of SCV helicase assessed as duplex-DNA unwinding by FRET based assay. The procedure, abridged: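 Substrate was 25-bp dsDNA with a 20-dT 5′-overhang. SCV helicase (150 nM in 20 mM HEPES pH 7.4) preincubated with compounds for 5 min at rt. Started with 5X reaction solution (5 mM MgCl2, 45 mM ATP, 25 mM DTT, 100 nM dsDNA substrate as 5X concentrations), then 2 min at 37 °C. Stopped with EDTA plus unmodified trap oligomer, with FRET read-out.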

Bounds are passed on as bounds.

The term IC50 denotes the concentration at which inhibition is half-maximal. In the case of `O=C(O)/C(O)=C/C(=O)c1cccc(NCc2ccccc2)c1`, the half-inhibitory concentration (IC50) in experiment [1] is above 50 µM; in experiment [2] it was 0.96 µM; in experiment [3], 5.4 µM.
`O=C(O)/C(O)=C/C(=O)c1ccc(OCc2ccccc2)cc1`: the values for the IC50 in experiment [1], in experiment [2] and in experiment [3] were 41.3 µM, 0.96 µM and 39.9 µM, respectively.
In the same order, the values of `O=C(O)/C(O)=C/C(=O)c1ccc(OCc2ccc(Cl)cc2)cc1` are above 50 µM, 0.96 µM and above 50 µM.
In the same order, the values of `O=C(O)/C(O)=C/C(=O)c1cccc(OCc2ccccc2)c1` are above 50 µM, 0.96 µM and above 50 µM.
With `O=C(O)/C(O)=C/C(=O)c1cccc(OCc2ccc(Cl)cc2)c1`, the IC50 in experiment [1] worked out at 24.4 µM; in experiment [2] it was 0.96 µM; in experiment [3], 13.6 µM.
In the same order, the values of `O=C(O)/C(O)=C/C(=O)c1ccccc1OCc1ccc(Cl)cc1` are above 50 µM, 0.96 µM and 28.7 µM.
In the same order, the values of `O=C(O)/C(O)=C/C(=O)c1ccccc1OCc1ccccc1` are above 50 µM, 0.96 µM and above 50 µM.
In the same order, the values of `O=C(O)/C(O)=C/C(=O)c1cccc(NCc2ccc(Cl)cc2)c1` are above 50 µM, 0.96 µM and 11 µM.
